From ChEMBL document CHEMBL3797170, “A Grand Challenge: Unbiased Phenotypic Function of Metabolites from Jaspis splendens against Parkinson's Disease” (J Nat Prod, 2016) come the findings set out here.

Active and inactive are the calls of the source. The calls are words filed in the database; no cut-off is given here.

Data set [1] relates to ONS. The experiment in a line: Induction of phenotypic perturbation in human ONS cells assessed as increase in lysosome marker at 10 uM after 24 hrs by lysotrack red DND-99 staining based assay relative to control. The format is functional, cell-based. The gist of the method: (§1)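 hONS cells from Parkinson's disease patient line C1 200 08 0013, 1350 cells/well in DMEM/F12 with 10% FBS, exposed to 10 μM compound (0.6% DMSO; DMSO alone as control) for 24 h at 37 °C, 5% CO2. Live stain with LysoTracker Red DND-99 (100 nM, 1 h), then PFA fixation, anti-EEA1 immunostaining, DAPI and CellMask. Imaged at 20×, six fields/well, per-cell features given as log2 ratio to DMSO.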

The nature of data set [2]: Cytotoxicity against human ONS cells derived from parkinsons disease patients assessed as alteration of cellular parameters at 10 uM. Type of data set: cell-based. The gist of the method: (§2)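 Patient-derived hONS cells (Parkinson's line C1 200 08 0013), 1350 cells/well in DMEM/F12 + 10% FBS, exposed to 10 μM compound (0.6% DMSO final; DMSO 0.6% as negative control) for 24 h at 37 °C, 5% CO2. Plate 1: MitoTracker Orange 400 nM, fixed, anti-α-tubulin and anti-LC3b. Plate 2: LysoTracker Red 100 nM, anti-EEA1, CellMask. DAPI on all cells.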

In data set [3] the target is Tubulin alpha (Homo sapiens) (UniProt P0DPH7+P68366+Q71U36+P68363+Q9BQE3+Q6PEY2+A6NHL2+Q9NY65). The data set is described as follows: Induction of phenotypic perturbation in human ONS cells assessed as increase in apha tubulin marker at 10 uM after 24 hrs by alpha tubulin staining based assay relative to control. The format is functional, cell-based. An outline of the steps:
(§3)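 hONS patient cells (line C1 200 08 0013; 1350/well, DMEM/F12 plus 10% FBS) were given 10 μM compound in 0.6% DMSO, with DMSO as control, for 24 h at 37 °C. MitoTracker Orange CMTMRos (400 nM, 30 min) was applied live before 4% PFA fixation. Anti-α-tubulin and anti-LC3b immunofluorescence plus DAPI followed. High-content imaging used six images/well, with cell segmentation, and each feature was expressed as log2 ratio versus DMSO.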

Data set [4] has as its system ONS. The experiment in a line: Induction of phenotypic perturbation in human ONS cells assessed as decrease in EEA1-associated early endosomes level in at 10 uM after 24 hrs by EEA1 staining based assay relative to control. Type of data set: functional, cell-based. An outline of the steps: as §1
Data set [5] in a line: Cytotoxicity against human ONS cells derived from parkinsons disease patients assessed as alteration of nuclear parameters at 10 uM. The format is cell-based. An outline of the steps:
as §2

Data set [6] has as its system ONS. The experiment in a line: Induction of phenotypic perturbation in human ONS cells assessed as increase in mitochondrial marker at 10 uM after 24 hrs by mitotracker orange staining based assay relative to control. Type of data set: functional, cell-based. An outline of the steps: as §3
In data set [7] the test system is ONS. The data set is described as follows: Induction of phenotypic perturbation in human ONS cells assessed as increase in LC3b marker at 10 uM after 24 hrs by LC3b staining based assay relative to control. The format is functional, cell-based. An outline of the steps: as §3
Data set [8] deals with ONS. The data set is described as follows: Induction of phenotypic perturbation in human ONS cells assessed as decrease in autophagy markers level in at 10 uM after 24 hrs relative to control. The format is functional, cell-based. An outline of the steps: as §2
Data set [9] deals with ONS. The data set is described as follows: Induction of phenotypic perturbation in human ONS cells assessed as increase in EEA1-associated early endosomes level in at 10 uM after 24 hrs by EEA1 staining based assay relative to control. The format is functional, cell-based.
Data set [10] relates to ONS. The data set is described as follows: Induction of phenotypic perturbation in human ONS cells assessed as decrease in lysosome marker at 10 uM after 24 hrs by lysotrack red DND-99 staining based assay relative to control. Type of data set: functional, cell-based.

`C/C(=C\[C@H](C)C[C@H](C)O)C[C@H](C)C(=O)N[C@@H](C)C(=O)N(C)[C@H](Cc1c(Br)[nH]c2ccccc12)C(=O)N[C@H](CC(=O)O)c1ccc(O)cc1` [JASPLAKINOLIDE Z1]: the result (in the data set with ONS [1]; in [3]; with ONS [4]; in the data set on ONS [6]; in the data set on ONS [7]) was Active. Further, the Activity result in data set [2] and in [5] was “Toxic” in each case.

On to `N#Cc1c[nH]c2ncnc(N)c12`, for which the outcome in the data set with ONS [4] was Active.

On to `COC(=O)c1c[nH]c2ncnc(N)c12`, for which the result in the data set on ONS [4] was Active.

Take `NC(=O)c1cn([C@@H]2O[C@H](CO)[C@@H](O)[C@H]2O)c2ncnc(N)c12`: the outcome in the data set with ONS [4] and in the data set on ONS [8] was Active.

Regarding `Cc1cn([C@H]2C[C@H](O)[C@@H](CO)O2)c(=O)[nH]c1=O`, the outcome in the data set with ONS [4] and in the data set on ONS [8] was Active.

With `NC(=O)c1c[nH]c2cc(Br)ccc12`, the result (with ONS [1]; in [3]; in the data set on ONS [4]; in the data set with ONS [8]; in the data set with ONS [6]; in the data set on ONS [7]) was Active.

As to `CSc1c(CC(=O)O)[n+](C)cn1C`, the outcome (with ONS [1]; in [3]; with ONS [4]; in the data set with ONS [6]; in the data set on ONS [7]) was Active.

`N#Cc1cn([C@@H]2O[C@H](CO)[C@@H](O)[C@H]2O)c2ncnc(N)c12`: the result with ONS [4] and in the data set with ONS [8] was Active.

Consider `NC(=O)c1c[nH]c2ncnc(N)c12`, for which the result in the data set on ONS [4] was Active.

Consider `Nc1ncc2ncn([C@@H]3O[C@H](CO)[C@@H](O)[C@H]3O)c2n1`, for which the result with ONS [4] and in the data set on ONS [8] was Active.

For the compound `C=C1C[C@H](C)C(=O)N[C@@H](C)C(=O)N(C)[C@H](Cc2c(Br)[nH]c3ccccc23)C(=O)N[C@@H](c2ccc(O)cc2)CC(=O)O[C@@H](C)C[C@@H](C)C1=O` [JASPLAKINOLIDE B], the Activity result in [2] and in data set [5] was “Toxic” throughout.

`COC(=O)c1cn([C@@H]2O[C@H](CO)[C@@H](O)[C@H]2O)c2ncnc(N)c12`: in the data set on ONS [4], the result was Active.

As to `CNc1nc2nccnc2c(=O)n1C`, the outcome (with ONS [1]; in [3]; in the data set on ONS [4]; with ONS [6]; in the data set on ONS [7]) was Active.

On to `COC(=O)c1c[nH]c2cc(Br)ccc12`, for which, in the data set on ONS [4], the result was Active.

Consider `C/C1=C\[C@H](C)C[C@H](C)OC(=O)C[C@H](c2ccc(O)c(Br)c2)NC(=O)[C@@H](Cc2c(Br)[nH]c3ccccc23)N(C)C(=O)[C@H](C)NC(=O)[C@@H](C)C1` [PIPESTELIDE A], for which the Activity result in [2] and in data set [5] was “Toxic” throughout.

In the case of `N=C(N)c1c[nH]c2cc(Br)ccc12`, the result (in the data set on ONS [1]; in [3]; with ONS [4]; with ONS [6]; in the data set on ONS [7]) was Active.

In the case of `O=C(NC(=O)c1c[nH]c2cc(Br)ccc12)c1c[nH]c2cc(Br)ccc12`, the result (in the data set on ONS [1]; in [3]; with ONS [4]; in the data set on ONS [6]; in the data set on ONS [7]) was Active.

On to `C[C@@H]1NC(=O)[C@@H](C)C/C=C/[C@H](C)C[C@H](C)OC(=O)C[C@H](c2ccc(O)cc2)NC(=O)[C@@H](Cc2c(Br)[nH]c3ccccc23)N(C)C1=O`, for which the Activity entry in [2] and in [5] was “Toxic” throughout.

As to `N#Cc1cn([C@@H]2O[C@H](CO)[C@@H](O)[C@H]2O)c2nc[nH]c(=O)c12`, the result (with ONS [1]; in [3]; with ONS [4]; in the data set with ONS [6]; in the data set on ONS [7]) was Active.

With `COc1cc2c3c(c(=O)oc2cc1O)NCCS3(=O)=O`, the outcome with ONS [9] and in the data set on ONS [10] was Active.

As for `C/C1=C\[C@H](C)C[C@H](C)OC(=O)C[C@H](c2ccc(O)cc2)NC(=O)[C@@H](Cc2c(Br)[nH]c3ccccc23)N(C)C(=O)[C@H](C)NC(=O)[C@@H](C)C1` [JASPAMIDE], the Activity result in [2] and in data set [5] was “Toxic” in each case.

Take `NCCc1c[nH]c2cc(Br)ccc12`: the outcome with ONS [4] and in the data set on ONS [8] was Active.

With `Nc1nc2c(ncn2[C@@H]2O[C@H](CO)[C@@H](O)[C@H]2O)c(=O)[nH]1`, the result with ONS [4] and in the data set on ONS [8] was Active.
